Key:
P-selectin [1] = target: T1, P-selectin (Homo sapiens, UniProt P16109); test: Inhibitory activity against P-selectin using ELISA-based assay
T1 sequence (P16109 whole entry): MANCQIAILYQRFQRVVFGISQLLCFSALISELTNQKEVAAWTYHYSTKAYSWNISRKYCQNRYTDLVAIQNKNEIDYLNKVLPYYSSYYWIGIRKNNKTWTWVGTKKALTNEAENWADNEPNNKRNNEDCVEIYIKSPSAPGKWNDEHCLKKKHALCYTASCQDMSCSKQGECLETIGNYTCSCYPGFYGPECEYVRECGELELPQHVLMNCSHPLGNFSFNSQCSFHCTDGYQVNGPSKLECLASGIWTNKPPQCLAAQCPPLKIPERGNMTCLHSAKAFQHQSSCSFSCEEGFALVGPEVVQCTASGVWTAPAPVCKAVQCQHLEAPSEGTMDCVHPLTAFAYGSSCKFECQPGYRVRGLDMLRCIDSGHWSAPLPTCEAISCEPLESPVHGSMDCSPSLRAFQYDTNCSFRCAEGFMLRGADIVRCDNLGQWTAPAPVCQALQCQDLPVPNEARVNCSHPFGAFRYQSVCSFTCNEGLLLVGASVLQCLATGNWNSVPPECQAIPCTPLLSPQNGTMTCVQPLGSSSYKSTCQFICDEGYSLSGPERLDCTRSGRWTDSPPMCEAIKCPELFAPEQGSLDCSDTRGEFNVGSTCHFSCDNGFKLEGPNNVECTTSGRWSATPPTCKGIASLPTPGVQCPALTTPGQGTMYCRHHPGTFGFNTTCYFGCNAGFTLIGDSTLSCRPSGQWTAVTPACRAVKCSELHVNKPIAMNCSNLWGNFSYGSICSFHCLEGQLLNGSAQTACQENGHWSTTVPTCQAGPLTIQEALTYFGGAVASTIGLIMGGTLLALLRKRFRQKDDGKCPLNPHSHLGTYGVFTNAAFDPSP
How it was run: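 P-selectin–IgG chimera precomplexed with biotinylated goat F(ab')2 anti-human IgG and streptavidin–alkaline phosphatase, preincubated with compound 30 min RT in 50 mM imidazole pH 7.2, 1% BSA, 1 mM CaCl2. Mix added to sialyl Lewis^x pentaceramide-coated (40-100 pmol/well), BSA-blocked wells, 45 min 37 °C. p-Nitrophenyl phosphate read at 405 nm; chimera-free background subtracted; duplicate/triplicate; IC50 from % inhibition.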

P-selectin [2] = target: T1, P-selectin; test: Inhibitory activity against P-selectin using cell-selectin protein assay
P-selectin [3] = target: T1, P-selectin; test: Inhibitory activity against P-selectin using cell-cell assay; Not active; type: functional
How it was run: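 CHO cells stably transfected with human P-selectin, plated the day before, used as monolayers. Compounds added at 2× in cold RPMI, 20 min 4 °C; BCECF-AM-labelled HL60 cells (2 × 10⁶ cells/mL) then adhered 30 min at 4 °C. Unbound cells washed off, bound cells read by fluorescence; triplicates; IC50 by Probit analysis.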

E-selectin = target: T2, E-selectin (Homo sapiens, UniProt P16581); test: Inhibitory activity against Selectin E using cell-cell assay; Not active; type: functional
T2 sequence (P16581 whole entry): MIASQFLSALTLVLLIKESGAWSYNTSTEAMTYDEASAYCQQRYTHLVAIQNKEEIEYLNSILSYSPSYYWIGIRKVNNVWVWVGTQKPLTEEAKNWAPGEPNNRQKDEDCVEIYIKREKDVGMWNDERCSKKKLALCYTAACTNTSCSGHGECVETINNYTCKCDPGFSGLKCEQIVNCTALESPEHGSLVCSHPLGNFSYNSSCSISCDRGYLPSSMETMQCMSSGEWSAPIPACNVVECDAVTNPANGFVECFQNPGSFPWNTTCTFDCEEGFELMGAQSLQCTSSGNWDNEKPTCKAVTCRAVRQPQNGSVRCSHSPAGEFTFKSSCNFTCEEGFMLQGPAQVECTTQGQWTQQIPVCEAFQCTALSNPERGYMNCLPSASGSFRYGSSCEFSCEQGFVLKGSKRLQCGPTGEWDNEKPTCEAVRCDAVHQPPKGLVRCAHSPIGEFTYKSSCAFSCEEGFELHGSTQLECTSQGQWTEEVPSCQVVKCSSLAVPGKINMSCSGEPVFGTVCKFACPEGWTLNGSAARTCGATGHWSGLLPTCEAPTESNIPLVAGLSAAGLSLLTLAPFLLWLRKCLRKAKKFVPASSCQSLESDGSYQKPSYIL
How it was run: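 HUVEC monolayers (≤4-5 passages, gelatin-coated wells) activated on assay day with 10 ng/mL IL-1β as native E-selectin source. Compounds at 2× in cold RPMI preincubated 20 min 4 °C in triplicate; BCECF-AM-labelled HL60 cells (2 × 10⁶ cells/mL) added, 30 min 4 °C. Unbound cells washed off, bound cells read by fluorescence; IC50 by Probit analysis.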

Row | IC50 (P-selectin [1]) [µM] | IC50 (P-selectin [2]) [µM] | IC50 (P-selectin [3]) | IC50 (E-selectin) | SMILES
1 | 100 | 21 |  |  | O=C(O)/C=C/c1ccc(-c2nc(-c3ccc(/C=C/C(=O)NCCCc4ccccc4)cc3)c(-c3ccc(C4=NOC(C(=O)O)C4)cc3)[nH]2)cc1 (stereo not given)
2 | 17 | 40 |  |  | CCCCCCCCCCCCCCCCNC(=O)/C=C/c1ccc(-c2[nH]cnc2-c2ccc(/C=C/C(=O)O)cc2)cc1
3 |  | 21 | Not Active | Not Active | CCCCCCN(CCCCCC)C(=O)/C=C/c1ccc(-c2[nH]cnc2-c2ccc(/C=C/C(=O)O)cc2)cc1
4 | 0.29 | 9 |  |  | CCCCCCCCCCCCCCCCNC(=O)/C=C/c1ccc(-c2[nH]c(-c3ccc(C4=NOC(C(=O)O)C4)cc3)nc2-c2ccc(/C=C/C(=O)O)cc2)cc1 (stereo not given)
5 | 34 | 50 | Not Active |  | O=C(/C=C/c1ccc(-c2nc(-c3ccc(N4CCCC4)cc3)[nH]c2-c2ccc(C3=NOC(C(=O)O)C3)cc2)cc1)NCCCc1ccccc1 (stereo not given)
6 | 0.13 | 2.7 |  |  | CCCCCCCCCCCCCCCCNC(=O)/C=C/c1ccc(-c2[nH]c(-c3ccc(-c4cc(C(=O)O)on4)cc3)nc2-c2ccc(/C=C/C(=O)O)cc2)cc1
7 | 3 | 290 |  | Not Active | CCCCCCCCCCCCNC(=O)/C=C/c1ccc(-c2[nH]c(-c3ccc(-c4cc(C(=O)O)on4)cc3)nc2-c2ccc(/C=C/C(=O)O)cc2)cc1
8 | 16 | 44 |  |  | CCCCCCCc1ccc(NC(=O)/C=C/c2ccc(-c3[nH]cnc3-c3ccc(/C=C/C(=O)O)cc3)cc2)cc1
9 | > 1 |  |  |  | CC(=O)N[C@H]1[C@H]([C@H](O)[C@H](O)CO)O[C@@](O[C@H]2[C@@H](O)[C@@H](CO)O[C@@H](O[C@@H]([C@H](O[C@@H]3O[C@@H](C)[C@@H](O)[C@@H](O)[C@@H]3O)[C@H](C=O)NC(C)=O)[C@H](O)CO)[C@@H]2O)(C(=O)O)C[C@@H]1O [SIALYL LEWIS X]

Source: ChEMBL document CHEMBL1134511, “Development of potent non-carbohydrate imidazole-based small molecule selectin inhibitors with antiinflammatory activity” (J Med Chem, 2001)
